Measurements reported in ChEMBL document CHEMBL1154487, “Synthesis, chemical and biological studies on new Fe(3+)-glycosilated beta-diketo complexes for the treatment of iron deficiency” (Eur J Med Chem, 2008).
The source made the active and inactive calls. The rule behind the calls is not given here.

What was measured:
[1] = Amount of free iron in Fe3+/ligand system at pH 2; details: buffer
Liver microsomes [2] = assay: Antioxidant activity against ferric ion (Fe3+-ADP)-induced lipid peroxidation in rat liver microsomes; details: Microsome
[3] = Octanol-water partition coefficient, log P after 4 hrs by shake flask method; assay type: physicochemical
Procedure, shortened: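 Shake-flask method at pH 7.0 (phosphate buffer). Water presaturated with n-octanol was mixed with the ligand or the Fe:L 1:3 system (10−4 M stock) and shaken at 37 °C for 4 h. After phase separation, aqueous concentration was measured spectrophotometrically. Log P is the log of the octanol/water concentration ratio.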

[4] = Protonation constant, pKa by spectrophotometric method; assay type: physicochemical
Procedure, shortened: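 Aqueous ligand solutions (2.5×10−5 M) were titrated spectrophotometrically, adjusting pH from 1 to 11 with concentrated NaOH or HCl. The UV absorbance maximum (320–365 nm) was followed versus pH. Protonation constants were computed from the spectral data.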

[5] = Cytotoxicity against african green monkey Vero cells at 800 uM; assay type: cell-based; details: chlorocebus sabaeus, read-out: INH
Procedure, shortened: (§1)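 Vero cells (African green monkey kidney) were grown in MEM with 10% heat-inactivated FCS at 37 °C in 5% CO2. Cells were seeded at 4×10^4 cells/well and grown 72 h with a range of compound concentrations. They were then methanol-fixed, stained with crystal violet, and the dye was extracted into acidic isopropanol and read at 540 nm. Survival is % of untreated control, mean ± SD of 3 experiments, each in triplicate.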

[6] = Protonation constant, pKa by potentiometric method; assay type: physicochemical
Procedure, shortened: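 Potentiometric titration of 3×10−3 M ligand in water at 25.0 °C, ionic strength 0.1 M (NaNO3), under nitrogen. The titrant was 1×10−2 M NaOH, over pH 2–10, with 600–720 s per point. At least 10 titrations of 40 points each were run, and constants were refined by least squares.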

[7] = Chemical stability in phosphate buffer at pH 7 after 8 hrs; assay type: physicochemical
Procedure, shortened: (§2)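 The ligand was held at 5×10−5 M in 10−2 M phosphate buffer, pH 7, at 37 °C and constant ionic strength. Degradation was followed as the change in absorbance at 345 nm. First-order kinetics were taken from ln(At/A0) versus time.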

Vero [8] = assay: Cytotoxicity against african green monkey Vero cells at 400 uM; assay type: cell-based; details: chlorocebus sabaeus
Procedure, shortened: as §1

[9] = Chemical stability in phosphate buffer at pH 7; assay type: physicochemical
Procedure, shortened: as §2

[10] = Cytotoxicity against african green monkey Vero cells at 600 uM; assay type: cell-based; details: chlorocebus sabaeus, read-out: INH
Procedure, shortened: as §1

Vero [11] = assay: Cytotoxicity against african green monkey Vero cells; assay type: cell-based; details: Chlorocebus sabaeus
Procedure, shortened: as §1

Liver microsomes [12] = assay: Antioxidant activity against ferric ion (Fe3+-ADP)-induced lipid peroxidation in rat liver microsomes after 30 mins; details: Microsome
[13] = Cytotoxicity against african green monkey Vero cells at 10 uM; assay type: cell-based; details: chlorocebus sabaeus, read-out: INH
[14] = Chemical stability in phosphate buffer at pH 7 after 1 hr; assay type: physicochemical; details: pH 7, 1 h
[15] = Cytotoxicity against african green monkey Vero cells at 5 uM; assay type: cell-based; details: chlorocebus sabaeus, read-out: INH

Structure (SMILES) | Activity [1] [%] | Activity (Liver microsomes [2]) | logP at 4 h [3] | pKa [4] | cytotoxicity at 800 µM [5] [%] | pKa [6] | Degradation % at 8 h [7] [%] | Activity (Vero [8]) [%] | half-life [9] [h] | cytotoxicity at 600 µM [10] [%] | IC50 (Vero [11]) [µM] | Activity (Liver microsomes [12]) | cytotoxicity at 10 µM [13] [%] | Stability [14] | cytotoxicity at 5 µM [15] [%]
CC(=O)/C=C(O)/C=C/c1ccc(O[C@@H]2O[C@H](CO)[C@@H](O)[C@H](O)[C@H]2O)c(O)c1 | 20 | inactive | 0.32 | 8.03 | 20 | 8.03 | < 10 | 10 | > 100 |  |  |  |  |  | 
COc1cc(/C=C/C(O)=C/C(C)=O)ccc1O[C@@H]1O[C@H](CO)[C@@H](O)[C@H](O)[C@H]1O | 40 |  | 0.13 | 8.73 | 65 | 8.75 | < 10 |  | > 100 | 40 | 700 | Active |  |  | 
O=C(O)[C@H](O)[C@@H](O)[C@H](O)[C@H](O)CO [GLUCONIC ACID] | 60 |  |  |  |  |  |  |  |  |  |  |  |  |  | 
CC(=O)/C=C(O)/C=C/c1ccc(O[C@@H]2O[C@H](CO)[C@@H](O)[C@H](O)[C@H]2O)cc1 | 30 | inactive | 0.39 | 9.22 | 40 | 9.26 | < 10 |  | > 100 | 2 |  |  |  |  | 
COc1cc(/C=C/C(=O)CC(=O)/C=C/c2ccc(O)c(OC)c2)ccc1O [CURCUMIN] |  |  |  |  |  |  |  |  | 0.167 |  |  |  | 20 | Unstable | 10
